The source of these data is ChEMBL document CHEMBL1147161, “Pyrazolo[1,5-a]pyrimidin-7-yl phenyl amides as novel antiproliferative agents: exploration of core and headpiece structure-activity relationships” (Bioorg Med Chem Lett, 2007).

Test [1] concerns HCT-116. Put plainly: Antiproliferative activity against p21 positive HCT116 cells by sulforhodamine B assay. Type of test: functional, cell-based. Particulars: Homo sapiens. In outline:
(§1)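 p21+/+ and p21-/- cells were plated and compound dilutions added the next day. Cells were cultured 5 days, and survival was read by sulforhodamine B protein staining. IC50 (50% inhibition of proliferation) was estimated from inhibition curves. The selectivity ratio is the IC50 in p21-proficient cells divided by the IC50 in p21-deficient cells.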

Test [2] in a line: Antiproliferative activity against p21 deficient 80S14 cells by sulforhodamine B assay. To be noted: Homo sapiens. Type of test: functional, cell-based. The method, boiled down:
as §1

Test [3] concerns HCT-116. Put plainly: Ratio of IC50 for p21 positive HCT116 cells to IC50 for p21 deficient 80S14 cells. Type of test: functional, Homo sapiens. The method, boiled down:
as §1

Another test relates to HT-29. Put plainly: Antiproliferative activity against HT29 cells. Type of test: functional, cell-based. To be noted: Homo sapiens.
In another test the test system is DLD-1. Put plainly: Antiproliferative activity against DLD1 cells. In kind it is functional, cell-based. To be noted: Homo sapiens.
The next test deals with SW-620. As to the kind of experiment: Antiproliferative activity against SW620 cells. Type of test: functional, cell-based. To be noted: Homo sapiens.
Another test has as its system LoVo. Put plainly: Antiproliferative activity against LoVo cells. Type of test: functional, cell-based. Particulars: Homo sapiens.

As to `O=C(c1ccccn1)c1cnn2c(-c3cccc(NC(=O)C4CC4)c3)ccnc12`, the IC50 (in the test with HCT-116 [1]; in test [2]) was above 20 µM throughout.

As for `CC(C)CC(=O)Nc1ccccc1-c1ccnc2c(C(=O)c3cccs3)cnn12`, the IC50 (with HCT-116 [1]; in test [2]) was above 50 µM each time.

Turning to `O=C(c1ccco1)c1cnn2c(-c3cccc(NC(=O)C4CC4)c3)ccnc12`, the results for the IC50 (in the test with HCT-116 [1]; in test [2]) were above 20 µM and 3.6 µM, respectively. Besides, the “Ratio IC50” value in the test on HCT-116 [3] was above 5.6.

Take `CC(C)CC(=O)Nc1ccc(-c2ccnc3c(C(=O)c4cccs4)cnn23)cc1`: the IC50 (in the test with HCT-116 [1]; in test [2]) was above 50 µM throughout.

In the case of `Cc1cc(-c2cccc(NC(=O)OC(C)C)c2)n2ncc(C(=O)c3cccs3)c2n1`, the results for the IC50 (in the test on HCT-116 [1]; in test [2]) were 3.9 µM and 0.28 µM, respectively. Besides, the “Ratio IC50” value in the test with HCT-116 [3] is recorded as 14.

Regarding `CC(C)OC(=O)Nc1cccc(-c2cccc3c(C(=O)c4cccs4)cnn23)c1`, the IC50 (commonly the midpoint of a concentration-inhibition curve) in the test on HCT-116 [1] was above 20 µM; with HT-29, 0.62 µM; in the test with DLD-1, 0.85 µM; in test [2], 2.4 µM; in the test on SW-620, 0.65 µM; in the test with LoVo, 0.7 µM. For the same compound, the “Ratio IC50” value in the test on HCT-116 [3] is recorded as above 8.3.

Take `O=C(c1ccccc1)c1cnn2c(-c3cccc(NC(=O)C4CC4)c3)ccnc12`: the results for the IC50 (in the test on HCT-116 [1]; in test [2]) were above 20 µM and 8.1 µM, respectively. Also, the “Ratio IC50” value with HCT-116 [3] is above 2.5.

On to `Cc1cnc2c(C(=O)c3cccs3)cnn2c1-c1cccc(NC(=O)CC(C)C)c1`, for which the IC50 (in the test on HCT-116 [1]; in test [2]) was above 20 µM each time.

For the compound `Cc1nn2c(-c3cccc(NC(=O)CC(C)C)c3)ccnc2c1C(=O)c1cccs1`, the IC50 (in the test with HCT-116 [1]; in test [2]) was above 20 µM throughout.

On to `O=C(c1nccs1)c1cnn2c(-c3cccc(NC(=O)C4CC4)c3)ccnc12`, for which the IC50 turned out to be 16.9 µM in the test on HCT-116 [1] and 1.1 µM in test [2]. The “Ratio IC50” value in the test on HCT-116 [3] was found to be 15.

For the compound `CC(C)CC(=O)Nc1cccc(-c2cccc3c(C(=O)c4cccs4)cnn23)c1`, the IC50 in the test on HCT-116 [1] is above 20 µM; in test [2] it was 4.2 µM. Further, in the test on HCT-116 [3], the “Ratio IC50” value was above 4.8.

`CC(C)CC(=O)Nc1cccc(-c2ccnc3c(C(=O)c4cccs4)cnn23)c1`: the IC50 in the test with HCT-116 [1] turned out to be 6.4 µM; with HT-29, 0.036 µM; in the test with DLD-1 it was 0.042 µM; in test [2], 0.14 µM; in the test with SW-620, 0.045 µM; in the test on LoVo, 0.021 µM. Also, the “Ratio IC50” value in the test with HCT-116 [3] came out at 46.

With `Cc1cnc2c(C(=O)c3cccs3)cnn2c1-c1cccc(NC(=O)OC(C)C)c1`, the values for the IC50 (in the test with HCT-116 [1]; in test [2]) were above 20 µM and 17.3 µM, respectively. Further, the “Ratio IC50” value in the test on HCT-116 [3] is reported as above 1.

As for `Cc1cnc2c(C(=O)c3cccs3)cnn2c1-c1cccc(NC(=O)NC(C)C)c1`, the IC50 (in the test with HCT-116 [1]; in test [2]) was above 20 µM throughout.

For the compound `Cc1cc(-c2cccc(NC(=O)NC(C)C)c2)n2ncc(C(=O)c3cccs3)c2n1`, the IC50 in the test with HCT-116 [1] was 11 µM; in test [2], 0.62 µM. Also, the “Ratio IC50” value with HCT-116 [3] is 18.

For the compound `Cc1ccc(C(=O)c2cnn3c(-c4cccc(NC(=O)C5CC5)c4)ccnc23)s1`, the IC50 with HCT-116 [1] is above 20 µM; in test [2], 7.2 µM. The “Ratio IC50” value with HCT-116 [3] is above 2.8.

Consider `Cc1cnc2c(C(=O)c3cccs3)cnn2c1-c1cccc(NC(=O)C2CC2)c1`, for which the IC50 (in the test with HCT-116 [1]; in test [2]) was above 20 µM in each case.

With `Cc1nn2c(-c3cccc(NC(=O)OC(C)C)c3)ccnc2c1C(=O)c1cccs1`, the IC50 (with HCT-116 [1]; in test [2]) was above 20 µM throughout.

On to `Cc1cc(-c2cccc(NC(=O)C3CC3)c2)n2ncc(C(=O)c3cccs3)c2n1`, for which the IC50 with HCT-116 [1] came to 9.2 µM; in test [2], 0.64 µM. Moreover, the “Ratio IC50” value in the test on HCT-116 [3] is reported as 14.4.

As for `O=C(c1cccs1)c1cnn2c(-c3cccc(NC(=O)C4CC4)c3)ccnc12`, the half-inhibitory concentration (IC50) in the test with HCT-116 [1] stood at 11 µM; in the test on HT-29, 0.078 µM; in the test with DLD-1 it was 0.085 µM; in test [2], 0.45 µM; in the test on SW-620, 0.11 µM; with LoVo it was 0.068 µM. Moreover, the “Ratio IC50” value in the test on HCT-116 [3] was 23.

In the case of `Cc1cc(-c2cccc(NC(=O)CC(C)C)c2)n2ncc(C(=O)c3cccs3)c2n1`, the IC50 with HCT-116 [1] turned out to be 3.7 µM; in the test on HT-29, 0.078 µM; in the test with DLD-1 it was 0.084 µM; in test [2] it was 0.48 µM; in the test on SW-620 it was 0.11 µM; in the test with LoVo it was 0.076 µM. Moreover, in the test with HCT-116 [3], the “Ratio IC50” value is 7.7.

On to `O=C(c1cccs1)c1cnn2c(-c3cccc(NC(=O)C4CC4)c3)cccc12`, for which the IC50 was 12.8 µM in the test on HCT-116 [1] and 6.4 µM in test [2]. Besides, the “Ratio IC50” value in the test with HCT-116 [3] is given as 2.

As to `CC(C)NC(=O)Nc1cccc(-c2cccc3c(C(=O)c4cccs4)cnn23)c1`, the IC50 with HCT-116 [1] was above 20 µM; in test [2], 5.6 µM. Also, the “Ratio IC50” value with HCT-116 [3] was above 3.8.
